# Hits are enriched below; roughly 4.1% of the tested compounds scored in any of these assays.
# Apaf1 inhib: blocks human Apaf-1 apoptosome activity. inhibition, % at 20 µM. 330,000 tested, 0.71% active. O14727. reconstituted apoptosome caspase-3 activity, DEVD-Rh110 fluorescence; active = inhibition of at least 40% at 20 µM;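 also: plate controls were DMSO wells for no effect and DEVD-CHO caspase inhibitor wells for full effect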
#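 Medium: Hepes buffer, pH 7.5 / System: biochemical Apaf-1 apoptosome reconstitution / Measured by: Rh110 fluorescence, excitation 480 nm, emission 540 nm / Times: compound with Apaf-1, dATP, procaspase-3 30 min, then 50 min reaction, room temperature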
# UBC13 inh: human UBC13 polyubiquitination inhibition | P61088 | UBC13 polyubiquitin chain formation, TR-FRET | inhibition, % at 20 µM | 330,000 tested, 0.47% active | AID 485273; in the data active = inhibition above about 45%, passing the limit was not always enough
# UPR CHOP act: apoptotic UPR (CHOP) activation; CHO-CHOP luciferase reporter, luminescence; percent of tunicamycin response over DMSO baseline; activation, % at 10 µM; 330,000 tested, 0.34% active;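 active = at 10 µM dose, activation of 40% or more, normalized to positive control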;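 also: 100% = tunicamycin at 10 µg/mL and 0% = DMSO alone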
#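 measured by = luciferase luminescence | assay system = CHO-CHOP cells, stable luciferase reporter of PERK-eIF2a-CHOP signalling | amount = 500 reporter cells seeded per well | timing = 6 h compound exposure at 37 °C after overnight seeding | controls = positive tunicamycin 10 µg/mL, negative DMSO alone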
# Mdm2 MdmX PPI: disrupts the human Mdm2-MdmX interaction | O15151+Q00987 | SaOS-2 split-luciferase Mdm2/MdmX complementation, luminescence | inhibition, % at 8 µM | 330,000 tested, 3% active;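 active = inhibition of at least 50% at 8 µM in the primary screen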
# Target sequence (O15151 whole entry, looked up): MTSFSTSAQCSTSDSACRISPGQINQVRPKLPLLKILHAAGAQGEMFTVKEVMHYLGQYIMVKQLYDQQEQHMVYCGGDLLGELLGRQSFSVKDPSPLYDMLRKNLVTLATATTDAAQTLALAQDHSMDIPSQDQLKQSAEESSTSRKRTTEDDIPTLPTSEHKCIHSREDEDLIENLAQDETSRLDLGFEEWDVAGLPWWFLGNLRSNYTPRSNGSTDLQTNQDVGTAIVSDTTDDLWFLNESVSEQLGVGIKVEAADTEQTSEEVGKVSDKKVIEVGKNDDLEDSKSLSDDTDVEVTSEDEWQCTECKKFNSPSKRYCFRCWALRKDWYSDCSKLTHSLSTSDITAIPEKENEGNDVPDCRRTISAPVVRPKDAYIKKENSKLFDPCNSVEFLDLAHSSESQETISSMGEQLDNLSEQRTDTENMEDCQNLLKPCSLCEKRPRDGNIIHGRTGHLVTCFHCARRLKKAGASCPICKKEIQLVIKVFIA
# Target sequence (Q00987 whole entry, looked up): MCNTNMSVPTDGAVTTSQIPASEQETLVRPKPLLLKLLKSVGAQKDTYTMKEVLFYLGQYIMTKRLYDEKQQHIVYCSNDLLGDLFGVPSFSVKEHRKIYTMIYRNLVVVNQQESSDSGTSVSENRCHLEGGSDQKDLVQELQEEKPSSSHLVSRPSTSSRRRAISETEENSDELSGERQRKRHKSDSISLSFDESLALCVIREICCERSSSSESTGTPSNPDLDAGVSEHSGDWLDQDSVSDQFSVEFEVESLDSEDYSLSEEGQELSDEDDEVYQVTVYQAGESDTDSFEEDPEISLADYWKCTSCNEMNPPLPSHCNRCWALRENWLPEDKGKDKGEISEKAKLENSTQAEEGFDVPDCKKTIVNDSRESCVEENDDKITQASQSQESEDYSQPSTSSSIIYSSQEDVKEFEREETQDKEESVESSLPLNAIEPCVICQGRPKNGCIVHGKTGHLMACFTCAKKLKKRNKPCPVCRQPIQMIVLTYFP
# XBP1 UPR activ: activators of adaptive arm of unfolded protein response (XBP1); CHO-XBP1 luciferase reporter, IRE1-XBP1 UPR activation, luminescence; percent of tunicamycin response, DMSO as zero; activation, % at 20 µM; 330,000 tested, 0.33% active; AID 463104;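 active = versus positive control, 20 µM dose yields 30% or more activation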;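 also: 100% = tunicamycin at 10 µg/mL and 0% = DMSO only wells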
#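 Material: CHO cell line with stable XBP1 luciferase reporter; schedule: 16-18 h cell attachment at 37 °C, then 6 h compound exposure; signal: glow luminescence from Steady-Glo reagent; medium: serum-containing F12 medium, 10% FBS; benchmarks: tunicamycin 10 µg/mL and vehicle-only wells; read-out: percent activation relative to tunicamycin reference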
# Mdm2-MdmX conf: confirmation of human Mdm2/MdmX interaction inhibitors; shares compounds with Mdm2 MdmX PPI; 10,000 tested, 55% active; AID 489028; Mdm2-MdmX binding, luminescent assay; inhibition, % at 8 µM; in the data active = inhibition above about 40%
# Full FLuc ctr: full-length luciferase inhibition in Mdm2/MdmX counter-screen. inhibition, % at 8 µM. 6,200 tested, 77% active. SaOS-2 full-length luciferase counterscreen, luminescence. shares compounds with Mdm2 MdmX PPI;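 active = mean inhibition at 8 µM reaching about 37%, which flags the compound as non-specific, limit read from the data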;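 also: p53-null SaOS-2 cells with luciferase driven by a doxycycline-inducible promoter; compound on cells about two nights before reading with doxycycline added after day one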
# The depositor's hits bear a star; / = not tested or not shown.
SMILES,Apaf1 inhib,UBC13 inh,UPR CHOP act,Mdm2 MdmX PPI,XBP1 UPR activ,Mdm2-MdmX conf,Full FLuc ctr
CC1CCN(C(=O)CCN2C(=O)/C(=C/c3cccs3)SC2=S)CC1,7,-8,18,83*,-5,46*,20
COc1ccc(/C(N)=N/OC(=O)CCCc2ccccc2)cc1OC,16,-5,-2,-2,0,/,/
OCCCNc1c2ccccc2nc2ccccc12,3,-12,-3,79*,-4,82*,44*
COCCN(C(=O)COC(=O)/C=C/c1ccc2ccccc2n1)c1c(N)n(Cc2ccccc2)c(=O)[nH]c1=O,4,-13,3,54*,-5,39,/
NC(=O)c1ccccc1NC(=O)c1ccccc1Cl,0,4,1,15,0,/,/
Cc1nn(-c2ccccc2Cl)c2sc(C(=O)Nc3nnc(C4CC4)s3)cc12,-13,9,-1,74*,2,7,/
Cc1noc(C)c1CSc1nc2ccccc2c(=O)n1-c1ccc(F)cc1F,11,11,-1,66*,-5,53*,58*
Oc1ccc(Cl)cc1CNCc1cccc2ccccc12,12,34,2,5,5,/,/
CCCn1nc(C(=O)NNC(=O)CSC(C)C(=O)Nc2cc(C)on2)c2ccccc2c1=O (configuration not stated),1,-3,-2,18,-1,/,/
Cc1ccc2nc(-c3cccc(SC4CCCCC4)c3)c(NCc3ccccc3)n2c1,24,3,2,22,-2,/,/
CCc1ccc(Oc2coc3cc(OCC(=O)Nc4cc(C)ccc4C)ccc3c2=O)cc1,-7,1,-2,52*,25,14,/
Cc1ccc(NC(=O)NNC(=O)Cn2nc(-c3ccccc3)c(-c3ccccc3)c(C#N)c2=O)cc1,21,-10,2,53*,2,57*,92*
Cc1cc(NC(=O)C(C)SCC(=O)Nc2ccccc2C(C)(C)C)no1 (configuration not stated),0,1,1,-1,-1,/,/
Cc1nn(C)c(C(=O)N2CCOCC2)c1Cl,-5,7,2,10,-1,/,/
CCN1CCN(c2cc(-c3ccccc3)nc3cc(-c4cccc(F)c4)nn23)CC1,16,38,-1,68*,-1,3,/
COc1ccccc1CN1CC(C(=O)NCc2nccn2C)CCC1=O (configuration not stated),-7,4,2,9,-3,/,/
CCCCn1c(N)c(N(CCC(C)C)C(=O)C2CC(=O)N(c3ccccc3OCC)C2)c(=O)[nH]c1=O (configuration not stated),-4,-7,1,-8,-4,/,/
O=Cc1cccn1Cc1ccccc1[N+](=O)[O-],-9,-9,0,23,-1,/,/
CC[N+](C)(C)CC/C=C1/c2ccccc2Sc2ccc(Cl)cc21,-4,15,-1,34,1,/,/
Brc1ccc(N=Nc2ccc3ccccc3n2)cc1,1,-8,-10,79*,-11,72*,48*
CC(Sc1nc(-c2ccco2)nc2c1c(=O)n(C)c(=O)n2C)C(=O)O (configuration not stated),-16,3,0,12,0,/,/
Cc1cc(/C=N/n2cnnc2)c(C)n1-c1ccc(OCc2ccc(F)cc2)cc1,23,-4,10,65*,4,35,78*
NC(=O)c1ccc(NC(=O)COC(=O)c2cc3ccccc3cc2O)cc1,-13,9,0,54*,-1,-10,/
CCN(C(=O)CCS(=O)(=O)c1cccc2nonc12)c1ccc(C)c(C)c1,13,-1,0,1,-4,/,/
COc1ccccc1-c1sc2ccccc2c1C#Cc1ccc(N(C)C)cc1,9,2,-2,-5,1,/,/
SMILES,Apaf1 inhib,UBC13 inh,UPR CHOP act,Mdm2 MdmX PPI,XBP1 UPR activ,Mdm2-MdmX conf,Full FLuc ctr
COc1ccccc1NC(=O)c1sc2ncn(CC(=O)Nc3ccccc3)c(=O)c2c1C,14,2,-1,55*,9,5,/
Cc1ccc(NC(=O)COC(=O)C2CCN(c3ccc(C(F)(F)F)cn3)CC2)cc1,15,6,1,-40,0,/,/
CC(NC(=O)[C@H](Cc1c[nH]c2ccccc12)NC(=O)[C@@H]1Cc2ccccc2CN1)c1ccccc1 (some centres not stated),6,17,1,19,-4,/,/
COc1ccc(OC)c(-c2nnc3n2N=C(c2ccc(OC)c(OC4CCCC4)c2)CS3)c1,38,28,2,84*,14,75*,66*
O=C1c2ccc(Cl)cc2S(=O)(=O)c2cccc(C(=O)N3CCC(Cc4ccccc4)CC3)c21,26,1,2,68*,-3,-3,/
CCN(CC)CCNC1=NCCn2c1cc1cc(OC)ccc12,10,2,1,64*,0,64*,68*
Cn1c(NNC(=O)C(c2ccccc2)c2ccccc2)cc(=O)n(C)c1=O,3,0,-1,6,1,/,/
C#CCOCCOCCOCCNc1nc(N2CCN(C(=O)CCCCCCCCCCNC(=O)Cn3cc(C[C@@H](C)O)nn3)CC2)nc(N2CCN(C(=O)CCCCCCCCCCNC(=O)[C@H](CCCCN)n3cc(C[C@@H](C)CC)nn3)CC2)n1,71*,122*,1,93*,5,55*,55*
Cc1ccc(OCCSCc2nnc(NC(=O)Nc3cccc(Cl)c3)s2)cc1,10,1,3,92*,7,82*,97*
O=C(COC(=O)c1cccc([N+](=O)[O-])c1)Nc1ncc(Br)s1,3,8,0,23,3,/,/
CC(=O)c1ccc(N2CCN(C(=O)c3noc4c3CSc3ccccc3-4)CC2)cc1,3,-6,5,51*,-3,-12,/
O=c1cc(-c2ccccc2)[nH]n1-c1ccc([N+](=O)[O-])cc1,13,-29,2,55*,-1,6,/
CC(C)n1cnc2c(NCc3ccccc3)cc(Cc3ccc(F)cc3)cc21,25,21,4,0,1,/,/
Cc1cccn2c(=O)c3cc(C(=O)NCCc4ccccc4)c(=N)n(CC4CCCO4)c3nc12 (configuration not stated),27,25,1,72*,2,37,/
Cc1ccc(Nc2nnc(SC3CCOC3=O)s2)cc1 (configuration not stated),-15,2,2,-17,-2,/,/
CCCCN(C)S(=O)(=O)c1ccc(C(=O)Nc2nnc(CSC)o2)cc1,7,-12,2,51*,-2,27,/
CCOc1ccc2c(c1)c(=O)c(S(=O)(=O)c1ccc(CC)cc1)cn2C,7,-5,0,-10,-2,/,/
